Most compounds without a hit are left out; they make up all but 1.5% or so of the library.
ABCG2 inh: ABCG2 efflux pump inhibitors, primary screen, multiplex with ABCB1, IgMXP3 cells, flow cytometry | Broad substrate specificity ATP-binding cassette transporter ABCG2 (Homo sapiens), Q9UNQ0 | JC-1 efflux | inhibition, % at 6.6 µM | hit rate 0.1% among 190,000 | AID 1325, 2008;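 active = inhibition above 80%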;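 also: 0% = DMSO and 100% = nicardipine control wells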
Target sequence (Q9UNQ0 whole entry, looked up): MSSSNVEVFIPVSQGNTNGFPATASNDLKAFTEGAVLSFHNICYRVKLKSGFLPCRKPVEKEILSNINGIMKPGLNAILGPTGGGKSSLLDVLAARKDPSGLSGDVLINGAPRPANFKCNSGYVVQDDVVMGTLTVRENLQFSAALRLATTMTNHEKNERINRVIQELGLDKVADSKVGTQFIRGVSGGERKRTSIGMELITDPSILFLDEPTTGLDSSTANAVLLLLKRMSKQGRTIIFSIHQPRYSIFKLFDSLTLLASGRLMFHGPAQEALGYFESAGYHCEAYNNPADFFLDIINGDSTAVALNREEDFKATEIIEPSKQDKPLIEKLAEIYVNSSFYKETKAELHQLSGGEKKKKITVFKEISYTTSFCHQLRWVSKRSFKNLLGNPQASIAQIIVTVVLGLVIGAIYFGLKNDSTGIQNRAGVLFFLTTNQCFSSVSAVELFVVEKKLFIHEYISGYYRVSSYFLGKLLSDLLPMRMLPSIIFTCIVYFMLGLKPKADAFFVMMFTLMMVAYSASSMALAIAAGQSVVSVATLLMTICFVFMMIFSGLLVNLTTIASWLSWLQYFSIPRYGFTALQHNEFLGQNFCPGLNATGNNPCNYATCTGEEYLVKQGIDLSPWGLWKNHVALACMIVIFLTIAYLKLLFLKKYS
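Test system: IgMXP3 (ABCG2) plus far-red-tagged CCRF-Adr (ABCB1) cells / Amount: 3 million cells/mL in well / Reagent: JC-1 transporter substrate / Timing: 10 min compound exposure, 25 °C / Signal: flow cytometry, 530 nm JC-1 signal / Read-out: percent efflux inhibition, scaled nicardipine 100% to DMSO 0% / Benchmarks: nicardipine as high control, DMSO as low control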
EP2 antag: human EP2 receptor antagonists, primary screen, TR-FRET cAMP, C6 glioma cells; hit rate 0.52% among 260,000; inhibition, % at 25 µM; C6 glioma cells expressing human EP2; cells stimulated with saturating PGE2; AID 1422, 2008; Prostaglandin E2 receptor EP2 subtype (Homo sapiens), P43116;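 active = percent inhibition above 40 after rounding to a whole number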;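 also: rat C6 glioma host cells with rolipram phosphodiesterase inhibitor present; the protocol text gives 20 µM as final concentration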
EP2 mod: EP2 receptor modulators, cAMP readout, primary screen, cell-based, HTRF cAMP, PGE2 stimulation. Prostaglandin E2 receptor EP2 subtype (Homo sapiens), P43116. EP2-expressing cells, cAMP HTRF FRET, PGE2 co-stimulation. induction, % at 25 µM. hit rate 0.83% among 260,000. AID 940, 2007;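 active = compounds whose cAMP rise, as percent of the full-agonist control response, exceeds 60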;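 also: rat C6 glioma line stably carrying human EP2 under a CMV promoter; the protocol text gives 20 µM as final concentration; 100% = response of wells given 1 µM PGE2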
ABCB1 block: ABCB1 efflux pump inhibitors, primary screen, cell-based, multiplex, flow cytometry, ABCG2 counter-screen; CCRF-Adr cells, JC-1 efflux; inhibition, % at 6.6 µM; hit rate 0.067% among 190,000; AID 1326, 2008; in the data active = inhibition above about 40%;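 also: 0% = vehicle and 100% = reference inhibitor; higher value means more JC-1 retained so stronger ABCB1 efflux block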
RBBP9 inh: human RBBP9 inhibitors, primary screen, biochemical, fluorescence polarization, FP-Rh probe, HTS. Serine hydrolase RBBP9 (Homo sapiens), O75884. recombinant RBBP9. inhibition, % at 7.94 µM. hit rate 0.2% among 220,000;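 active = inhibition above the campaign mean of all tested compounds plus 3 SD, cut at about 14% in these data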;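 also: plate controls were DMSO wells with RBBP9 for no effect and wells lacking RBBP9 protein for full effect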
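System: RBBP9 protein / Quantity: 2.5 µM RBBP9 dispensing solution, before mixing / Also added: Serine-hydrolase probe FP-Rh, 375 nM pre-mixing / Dosing: 7.94 µM single dose, 0.794% DMSO / Timing: enzyme-compound preincubation 30 min, then probe labeling 45 min, 25 °C / Signal: FP readout at 525/598 nm / Controls: DMSO-treated enzyme wells and wells lacking RBBP9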
EP2 confirm: cAMP induction in EP2, EP4, beta2-AR and parental cells, confirmation, counter-screen for EP2 modulator project, cell-based, five parallel assays, C6 glioma, HEK293. cAMP HTRF induction; plus low (about EC15) PGE2 agonist. hit rate 47% among 1,300. calls only at 20 µM (by protocol). shares compounds with EP2 mod;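 active = cAMP induction above 50% in the main assay while under 30% in all four parallel counter assays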;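 also: rat C6 glioma cells stably expressing human EP2 receptor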
ABCB1 confirm: ABCB1 efflux pump inhibitors, confirmation, cell-based, single point, ABCG2 counter-screen; shares compounds with ABCG2 inh; CCRF-Adr cells, JC-1 efflux, flow cytometry; inhibition, % at 6.6 µM; hit rate 7% among 270;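 active = inhibition of pump activity above 50%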;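 also: 0% = DMSO and 100% = nicardipine full pump inhibition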
ABCG2 confirm: ABCG2 efflux pump inhibitors, confirmation, single point, IgMXP3 cells, ABCB1 counter-screen paired; shares compounds with ABCG2 inh; JC-1 efflux, flow cytometry; inhibition, % at 6.6 µM; hit rate 6% among 270; AID 1453, 2008;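 active = inhibition above 50%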;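 also: 0% = DMSO wells and 100% = nicardipine pump inhibitor wells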
IgMXP3 autofluor: compound autofluorescence in ABCG2-expressing IgMXP3 cells, confirmation, artefact control for ABC transporter inhibitor project, cell-based, 488/530 nm, flow cytometry; shares compounds with ABCG2 inh; AID 1480, 2009; fluorescence at 6.6 µM; hit rate 30% among 270; compound autofluorescence 488/530 nm; hits give high values;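 active = fluorescence in ABCG2-expressing cells above the plate's control-well mean plus 3 SD, cut at about 15 in these data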;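 also: median cell fluorescence with compound minus that of DMSO-treated control cells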
CCRF autofluor: compound autofluorescence in ABCB1-expressing CCRF-Adr cells, confirmation, artefact control for ABC transporter inhibitor project, cell-based, 488/530 nm, flow cytometry; AID 1483, 2009; compound autofluorescence 488/530 nm; hits give high values; hit rate 30% among 270; shares compounds with ABCG2 inh; fluorescence at 6.6 µM;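 active = fluorescence beyond the plate control mean plus 3 SD, with a fluorescence-to-maximum score over 2, cut at about 25 in these data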
RBBP9 confirm: human RBBP9 inhibitors, retest, confirmation, biochemical, fluorescence polarization, FP-Rh probe, triplicate; AID 1537, 2009; hit rate 36% among 410; inhibition, % at 7.94 µM; recombinant RBBP9; shares compounds with RBBP9 inh;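 active = inhibition above the hit cutoff derived for the primary screen, cut at about 15% in these data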;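 also: 0% = RBBP9 with DMSO and 100% = wells lacking RBBP9 protein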
* = called active by the depositor; i = inactive; . = no result given; + = active, no number.

SMILES	ABCG2 inh	EP2 antag	EP2 mod	ABCB1 block	RBBP9 inh	EP2 confirm	others
CCc1ccccc1NC(=O)CNC1CCCCC1	0.4	3.2	8.1	-0.1	2.5	.
Cc1ccc2scc(CC(=O)N(C)CCN(C)C)c2c1	.	5.3	-71.2	.	.	.
CC(C)C1(C)N=C(c2ncccc2C(=O)O)NC1=O (stereo not given)	1.8	7.6	72.2*	0.5	-5.2	i
CCCOc1c(CN2C3CCC2CC(O)(c2ccccc2F)C3)cccc1OC (stereo not given)	.	5.3	-29.5	.	.	.
CCOC(=O)C1CCCN(c2ccc([N+](=O)[O-])c3nonc23)C1 (stereo not given)	7.6	4.7	15.6	2.6	19.1*	.	RBBP9 confirm=30.7*
CCN1/C(=C\C=C\C2=[N+](CC)c3ccccc3C2(C)C)C(C)(C)c2ccccc21	44.2	.	-16.7	1.5	99.8*	.	RBBP9 confirm=-49.8
CN(C)CCN(Cc1ccc(F)cc1)C(=O)Cc1n[nH]c(=O)c2ccccc12	.	2.6	-25.6	.	.	.
O=c1[nH]c(=O)n(Cc2ccco2)c(O)c1C=NC1CC1	1.7	7.7	1.4	0.4	-2.9	.
CN(CC(=O)Nc1ccccc1-c1ccccc1)C1CCCCC1	3.9	8.2	74.3*	0.7	-3.6	i
Cc1cc(OCC(=O)OC(C)C)c2c3c(c(=O)oc2c1)CCCC3	7.0	1.9	65.6*	1.7	-9.2	+
COc1ccc(CC(=O)N2CCN(Cc3ccco3)C[C@@H]2C)cc1OC	.	.	0.6	.	.	.
CN(N=O)c1ccc(O)c(O)c1	.	9.8	83.4*	.	.	i
COc1cccc(C2(O)CCN(CCNC(=O)c3ccccc3F)CC2)c1	.	4.5	25.4	.	.	.
CCOC(=O)C(C)N1C(=O)CN=C(c2ccc(OC)c(OC)c2)c2c1sc1c2CCCC1 (stereo not given)	.	14.4	22.1	.	.	.
O=C(CN1C2CCC1CC(O)(c1ccccn1)C2)Nc1ccccc1F (stereo not given)	.	5.4	-7.0	.	.	.
COc1nc(C)c(CC(=O)N(CCN(C)C)C2CCN(C)CC2)c(OC)n1	.	2.6	2.8	.	.	.
Cc1nc(-c2ccccc2)c(CC(=O)N(C)CCN(C)C)s1	.	8.9	-20.3	.	.	.
O=c1c2ccccc2nc(N2CCCC2)n1-c1ccc(Cl)cc1	9.9	8.8	67.9*	1.3	-1.2	+
CC(C)N(Cc1ccco1)/N=C/c1c(O)n(Cc2ccccc2)c(=O)[nH]c1=O	.	6.5	12.6	.	19.4*	.	RBBP9 confirm=7.0
CCC(C)n1c(O)c(C=NC(C)c2ccccc2)c(=O)[nH]c1=S (stereo not given)	.	6.9	9.7	.	16.1*	.	RBBP9 confirm=2.4
CCC(=O)O[C@H]1CCC2C3CCC4=CC(=O)CC[C@]4(C)C3CC[C@@]21C (stereo not given in full)	.	9.9	76.9*	.	.	+
Cc1ccc(NP(=O)(Oc2ccccc2F)Oc2ccccc2F)cc1C	0.0	3.7	71.0*	0.2	-2.6	i
CCOC(=O)C(C)Oc1cc(C)cc2oc(=O)c3c(c12)CCCC3 (stereo not given)	8.0	2.5	57.4	1.5	-11.8	.
CC(C)N1CCN(c2ccc(O)cc2)CC1	1.5	5.2	-2.3	0.1	15.1*	.	RBBP9 confirm=-0.9
O=C(CN1C2CCC1CC(O)(c1ccco1)C2)Nc1ccccc1F (stereo not given)	.	.	-24.2	.	.	.
CC(C)=CCC12CN3CCN(CC(C3)C1=O)C2	106.7*	7.2	11.3	4.3	-1.3	.	ABCB1 confirm=-3.2;ABCG2 confirm=7.0;IgMXP3 autofluor=2.81;CCRF autofluor=18.9
